# Measured values as given in ChEMBL document CHEMBL1926614, “Substituted thiazoles V. synthesis and antitumor activity of novel thiazolo[2,3-b]quinazoline and pyrido[4,3-d]thiazolo[3,2-a]pyrimidine analogues” (2012).
# Columns and labels:
# Type in all cases: functional
# CCRF-CEM = assay: Growth inhibition of human CCRF-CEM cells at 10 uM after 48 hrs by coulter counting; details: read-out: GI
# Outline: (§1)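 Single-dose primary screen across the full NCI 60-cell-line panel. Stocks were made in DMSO and diluted in PBS to a final DMSO below 1%. Cultures at 6 × 10⁴ cells/ml were run in duplicate wells alongside PBS/DMSO vehicle controls at 37 °C in humidified 5% CO₂. Data were expressed as percent growth of treated cells.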
# UACC-62 = assay: Growth inhibition of human UACC62 cells at 10 uM after 48 hrs by coulter counting; details: UACC-62, 48 h, read-out: GI
# Outline: (§2)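 Single-dose screen in the NCI 60 human tumor cell line panel (nine subpanels). Compounds dissolved in DMSO and diluted in phosphate buffered saline, keeping final DMSO below 1%. Added in duplicate wells to cells at 6 × 10⁴ cells/ml. Controls held PBS and DMSO at matching dilutions. Incubated at 37 °C, humidified, 5% CO₂. Reported as percent growth of treated cells.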
# HT-29 = assay: Growth inhibition of human HT-29 cells at 10 uM after 48 hrs by coulter counting; details: HT-29, 48 h, read-out: GI; outline: as §1
# RPMI-8226 = assay: Growth inhibition of human RPMI8226 cells at 10 uM after 48 hrs by coulter counting; details: RPMI-8226, 48 h, read-out: GI; outline: as §1
# SK-MEL-2 = assay: Growth inhibition of human SK-MEL-2 cells at 10 uM after 48 hrs by coulter counting; details: SK-MEL-2, 48 h, read-out: GI; outline: as §1
# SNB-19 = assay: Growth inhibition of human SNB19 cells at 10 uM after 48 hrs by coulter counting; details: SNB-19, 48 h, read-out: GI; outline: as §1
# NCI/ADR-RES = assay: Growth inhibition of human NCI/ADR-RES cells at 10 uM after 48 hrs by coulter counting; details: read-out: GI; outline: as §1
# NCI-H226 = assay: Growth inhibition of human NCI-H226 cells at 10 uM after 48 hrs by coulter counting; details: NCI-H226, 48 h, read-out: GI; outline: as §1
# TK-10 = assay: Growth inhibition of human TK10 cells at 10 uM after 48 hrs by coulter counting; details: TK-10, 48 h, read-out: GI; outline: as §2
# M14 = assay: Growth inhibition of human M14 cells at 10 uM after 48 hrs by coulter counting; details: M14, 48 h, read-out: GI; outline: as §1
# K562 = assay: Growth inhibition of human K562 cells at 10 uM after 48 hrs by coulter counting; details: K562, 48 h, read-out: GI; outline: as §1
# BT-549 = assay: Growth inhibition of human BT549 cells at 10 uM after 48 hrs by coulter counting; details: BT-549, 48 h, read-out: GI; outline: as §1
# NCI-H522 = assay: Growth inhibition of human NCI-H522 cells at 10 uM after 48 hrs by coulter counting; details: NCI-H522, 48 h, read-out: GI; outline: as §1
# LOX IMVI = assay: Growth inhibition of human LOXIMVI cells at 10 uM after 48 hrs by coulter counting; details: read-out: GI; outline: as §1
# HOP-62 = assay: Growth inhibition of human HOP62 cells at 10 uM after 48 hrs by coulter counting; details: HOP-62, 48 h, read-out: GI; outline: as §1
# EKVX = assay: Growth inhibition of human EKVX cells at 10 uM after 48 hrs by coulter counting; details: read-out: GI; outline: as §1
# OVCAR-8 = assay: Growth inhibition of human OVCAR8 cells at 10 uM after 48 hrs by coulter counting; details: OVCAR-8, 48 h, read-out: GI; outline: as §1
# SF-268 = assay: Growth inhibition of human SF268 cells at 10 uM after 48 hrs by coulter counting; details: SF-268, 48 h, read-out: GI; outline: as §1
# T47D = assay: Growth inhibition of human T47D cells at 10 uM after 48 hrs by coulter counting; details: read-out: GI; outline: as §2
# SK-MEL-28 = assay: Growth inhibition of human SK-MEL-28 cells at 10 uM after 48 hrs by coulter counting; details: SK-MEL-28, 48 h, read-out: GI; outline: as §1
# HCT-15 = assay: Growth inhibition of human HCT15 cells at 10 uM after 48 hrs by coulter counting; details: HCT-15, 48 h, read-out: GI; outline: as §1
# [1] = Growth inhibition of human NCI-322M cells at 10 uM after 48 hrs by coulter counting; details: read-out: GI; outline: as §1
# SF-295 = assay: Growth inhibition of human SF295 cells at 10 uM after 48 hrs by coulter counting; details: SF-295, 48 h, read-out: GI; outline: as §1
# NCI-H460 = assay: Growth inhibition of human NCI-H460 cells at 10 uM after 48 hrs by coulter counting; details: NCI-H460, 48 h, read-out: GI; outline: as §1
# CAKI-1 = assay: Growth inhibition of human Caki1 cells at 10 uM after 48 hrs by coulter counting; details: CAKI-1, 48 h, read-out: GI; outline: as §1
# SK-MEL-5 = assay: Growth inhibition of human SK-MEL-5 cells at 10 uM after 48 hrs by coulter counting; details: SK-MEL-5, 48 h, read-out: GI; outline: as §1
# HL-60(TB) = assay: Growth inhibition of human HL-60(TB) cells at 10 uM after 48 hrs by coulter counting; details: HL-60, 48 h, read-out: GI
# Outline: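 Test compound was dissolved in DMSO and diluted in phosphate-buffered saline to a final DMSO level below 1%. Dilutions were plated in duplicate with cell culture at 6 × 10⁴ cells/ml. Vehicle controls held PBS and DMSO at matching dilutions. Incubation was at 37 °C, humidified, under 5% CO₂. Data were reported as percent growth of treated cells.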
# KM12 = assay: Growth inhibition of human KM12 cells at 10 uM after 48 hrs by coulter counting; details: KM12, 48 h, read-out: GI; outline: as §1
# A498 = assay: Growth inhibition of human A498 cells at 10 uM after 48 hrs by coulter counting; details: A498, 48 h, read-out: GI; outline: as §1
# DU-145 = assay: Growth inhibition of human DU145 cells at 10 uM after 48 hrs by coulter counting; details: DU-145, 48 h, read-out: GI; outline: as §1
# 786-0 = assay: Growth inhibition of human 786-0 cells at 10 uM after 48 hrs by coulter counting; details: 786-0, 48 h, read-out: GI; outline: as §1
# A549 = assay: Growth inhibition of human A549 cells at 10 uM after 48 hrs by coulter counting; details: A549, 48 h, read-out: GI; outline: as §1
# HCT-116 = assay: Growth inhibition of human HCT116 cells at 10 uM after 48 hrs by coulter counting; details: HCT-116, 48 h, read-out: GI; outline: as §1
# SNB-75 = assay: Growth inhibition of human SNB75 cells at 10 uM after 48 hrs by coulter counting; details: SNB-75, 48 h, read-out: GI; outline: as §1
# MDA-MB-435 = assay: Growth inhibition of human MDA-MB-435 cells at 10 uM after 48 hrs by coulter counting; details: MDA-MB-435, 48 h, read-out: GI; outline: as §1
# U-251 = assay: Growth inhibition of human U251 cells at 10 uM after 48 hrs by coulter counting; details: U-251, 48 h, read-out: GI; outline: as §2
# SN12C = assay: Growth inhibition of human SN12C cells at 10 uM after 48 hrs by coulter counting; details: read-out: GI; outline: as §1
# UO-31 = assay: Growth inhibition of human UO31 cells at 10 uM after 48 hrs by coulter counting; details: UO-31, 48 h, read-out: GI; outline: as §2
# UACC-257 = assay: Growth inhibition of human UACC257 cells at 10 uM after 48 hrs by coulter counting; details: UACC-257, 48 h, read-out: GI; outline: as §2
# ACHN = assay: Growth inhibition of human ACHN cells at 10 uM after 48 hrs by coulter counting; details: read-out: GI; outline: as §1
# MOLT-4 = assay: Growth inhibition of human MOLT4 cells at 10 uM after 48 hrs by coulter counting; details: MOLT-4, 48 h, read-out: GI; outline: as §1
# MCF7 = assay: Growth inhibition of human MCF7 cells at 10 uM after 48 hrs by coulter counting; details: MCF7, 48 h, read-out: GI; outline: as §1
# NCI-H23 = assay: Growth inhibition of human NCI-H23 cells at 10 uM after 48 hrs by coulter counting; details: NCI-H23, 48 h, read-out: GI; outline: as §1
structure (smiles),measurement,setting,value
CCN1CC2=C(N=C3SC=C(C)N3C2c2cccs2)/C(=C/c2cccs2)C1 (stereo not drawn),inhibition of growth at 10 µM,CCRF-CEM,> 10%
same,inhibition of growth at 10 µM,UACC-62,> 10%
same,inhibition of growth at 10 µM,HT-29,> 10%
same,inhibition of growth at 10 µM,RPMI-8226,> 10%
same,inhibition of growth at 10 µM,SK-MEL-2,> 10%
same,inhibition of growth at 10 µM,SNB-19,> 10%
same,inhibition of growth at 10 µM,NCI/ADR-RES,> 10%
same,inhibition of growth at 10 µM,NCI-H226,> 10%
same,inhibition of growth at 10 µM,TK-10,> 10%
same,inhibition of growth at 10 µM,M14,> 10%
same,inhibition of growth at 10 µM,K562,> 10%
same,inhibition of growth at 10 µM,BT-549,> 10%
same,inhibition of growth at 10 µM,NCI-H522,> 10%
same,inhibition of growth at 10 µM,LOX IMVI,> 10%
same,inhibition of growth at 10 µM,HOP-62,> 10%
same,inhibition of growth at 10 µM,EKVX,17.7%
same,inhibition of growth at 10 µM,OVCAR-8,> 10%
same,inhibition of growth at 10 µM,SF-268,> 10%
same,inhibition of growth at 10 µM,T47D,> 10%
same,inhibition of growth at 10 µM,SK-MEL-28,> 10%
same,inhibition of growth at 10 µM,HCT-15,> 10%
same,inhibition of growth at 10 µM,[1],> 10%
same,inhibition of growth at 10 µM,SF-295,> 10%
same,inhibition of growth at 10 µM,NCI-H460,> 10%
same,inhibition of growth at 10 µM,CAKI-1,> 10%
same,inhibition of growth at 10 µM,SK-MEL-5,> 10%
same,inhibition of growth at 10 µM,HL-60(TB),> 10%
same,inhibition of growth at 10 µM,KM12,> 10%
same,inhibition of growth at 10 µM,A498,> 10%
same,inhibition of growth at 10 µM,DU-145,> 10%
same,inhibition of growth at 10 µM,786-0,> 10%
same,inhibition of growth at 10 µM,A549,> 10%
same,inhibition of growth at 10 µM,HCT-116,> 10%
same,inhibition of growth at 10 µM,SNB-75,13.6%
same,inhibition of growth at 10 µM,MDA-MB-435,> 10%
same,inhibition of growth at 10 µM,U-251,> 10%
same,inhibition of growth at 10 µM,SN12C,> 10%
same,inhibition of growth at 10 µM,UO-31,21.8%
same,inhibition of growth at 10 µM,UACC-257,> 10%
same,inhibition of growth at 10 µM,ACHN,> 10%
same,inhibition of growth at 10 µM,MOLT-4,> 10%
same,inhibition of growth at 10 µM,MCF7,> 10%
same,inhibition of growth at 10 µM,NCI-H23,> 10%
